Active and inactive are the calls of the source. The rule behind the calls is not given here.
Columns and labels:
[1] = tested on: Plasma; test: Anticoagulant potency in ICR mouse plasma assessed as concentration required to double prothrombin time; type: functional
[2] = target: CYP3A4 (Homo sapiens, UniProt P08684); test: Inhibition of human CYP3A4 at 10 uM; type: ADME
Outline: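 CYP3A4 from human B-lymphoblastoid cells expressing the enzyme (10 nM) is incubated with 100 µM testosterone and 10 µM compound for 30 min at 37 °C. 6β-Hydroxytestosterone is measured by HPLC-UV and reported as % inhibition.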

[3] = tested on: Mus musculus; test: Ex vivo anticoagulant potency in ICR mouse blood assessed as prothrombin time at 30 mg/kg, po after 1 hr relative to control; type: functional
Outline: (§1)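 Male ICR mice (30–35 g) are fasted >12 h and dosed orally as a suspension in 0.5% methylcellulose; controls get vehicle. At 1 h, blood is drawn from the abdominal aorta under pentobarbital (50 mg/kg ip) into 3.8% citrate (9:1). Plasma is spun at 1000g for 10 min, preincubated 4 min at 37 °C, clotted with thromboplastin and timed. The read-out is the clotting-time ratio versus vehicle controls.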

[4] = tested on: Plasma; test: Anticoagulant potency in human plasma assessed as concentration required to double prothrombin time; type: functional
Outline: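 Compound in DMSO is added to normal human plasma (3% v/v) and preincubated 4 min at 37 °C. Clotting is started with thromboplastin and timed on an automatic coagulometer. Prolongation is measured against a DMSO control. The concentration that doubles clotting time comes from a least-squares regression, as a mean of duplicate measurements.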

[5] = target: Coagulation factor X (Homo sapiens, UniProt P00742); test: Inhibition of human factor 10a
Chain of Coagulation factor X (P00742 41-179 limits assumed): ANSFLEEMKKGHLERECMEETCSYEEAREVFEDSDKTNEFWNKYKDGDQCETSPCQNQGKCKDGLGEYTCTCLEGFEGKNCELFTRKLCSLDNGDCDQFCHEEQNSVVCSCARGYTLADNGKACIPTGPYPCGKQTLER
Chain of Coagulation factor X (P00742 235-488 limits assumed): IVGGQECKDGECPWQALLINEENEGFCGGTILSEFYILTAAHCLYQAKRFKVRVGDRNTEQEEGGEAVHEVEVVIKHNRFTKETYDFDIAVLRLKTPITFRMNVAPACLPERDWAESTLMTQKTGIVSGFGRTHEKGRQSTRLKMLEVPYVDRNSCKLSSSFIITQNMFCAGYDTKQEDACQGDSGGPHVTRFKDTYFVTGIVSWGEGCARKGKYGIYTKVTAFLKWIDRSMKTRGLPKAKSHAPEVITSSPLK

[6] = tested on: Mus musculus; test: Ex vivo anticoagulant potency in ICR mouse blood assessed as 1.4 times prolongation of prothrombin time at 100 mg/kg, po after 1 hr relative to control; type: functional, organism-based; design: dose 100 mg/kg; outline: as §1
[7] = tested on: Mus musculus; test: Ex vivo anticoagulant potency in ICR mouse blood assessed as 1.1 times prolongation of prothrombin time at 30 mg/kg, po after 1 hr relative to control; type: functional, organism-based; design: dose 30 mg/kg; outline: as §1
[8] = Mean residence time in cynomolgus monkey at 3 mg/kg, po; type: ADME, organism-based, Macaca fascicularis; design: dose 3 mg/kg, route oral; conditions: in vivo
Outline: (§2)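 Fasted male cynomolgus monkeys (n = 3) are dosed iv in DMA/PEG400 or orally as a 0.5% methylcellulose suspension. Femoral vein blood is taken up to 24 h (from 5 min iv, from 15 min po). Plasma is deproteinized with acetonitrile, diluted with 0.01 mol/L ammonium formate at pH 3.0, and measured by LC/MS/MS. Values are means ± SD of three.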

[9] = target: Plasma kallikrein (Homo sapiens, UniProt P03952); test: Inhibition of human kallikrein after 30 mins
Chain of Plasma kallikrein (P03952 20-390 limits assumed): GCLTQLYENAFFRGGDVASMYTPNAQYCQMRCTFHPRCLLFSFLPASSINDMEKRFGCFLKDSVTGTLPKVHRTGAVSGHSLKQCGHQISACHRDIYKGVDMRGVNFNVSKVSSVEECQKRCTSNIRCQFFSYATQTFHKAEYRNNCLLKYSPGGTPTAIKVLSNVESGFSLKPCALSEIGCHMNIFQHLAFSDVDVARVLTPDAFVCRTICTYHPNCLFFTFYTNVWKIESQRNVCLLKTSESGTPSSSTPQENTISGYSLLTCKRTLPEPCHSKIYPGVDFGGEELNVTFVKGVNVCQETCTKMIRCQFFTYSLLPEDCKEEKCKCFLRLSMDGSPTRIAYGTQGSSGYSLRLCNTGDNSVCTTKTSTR
Chain of Plasma kallikrein (P03952 391-638 limits assumed): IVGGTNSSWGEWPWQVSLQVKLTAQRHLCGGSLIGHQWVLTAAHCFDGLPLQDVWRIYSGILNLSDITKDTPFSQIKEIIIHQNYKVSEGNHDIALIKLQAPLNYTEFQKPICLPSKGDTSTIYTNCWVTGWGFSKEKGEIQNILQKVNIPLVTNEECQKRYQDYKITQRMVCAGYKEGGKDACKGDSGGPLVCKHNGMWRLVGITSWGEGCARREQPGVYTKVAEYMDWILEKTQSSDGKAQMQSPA
Outline: (§3)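 Human proteases are incubated with compound for 30 min at 37 °C. Enzyme and substrate pairs are: thrombin 0.080 U/mL with S-2366; trypsin 0.040 µg/mL with S-2222; plasmin 0.040 U/mL with S-2366; kallikrein 0.020 U/mL with S-2302; t-PA 4000 U/mL with S-2288. p-Nitroanilide release is followed continuously for 5 min at 405 nm. Ki comes from Lineweaver–Burk plots at varied substrate levels, as means of three determinations.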

[10] = Oral bioavailability in cynomolgus monkey at 3 mg/kg; type: ADME, organism-based, Macaca fascicularis; conditions: in vivo; outline: as §2
[11] = Mean residence time in cynomolgus monkey at 0.3 mg/kg, iv; type: ADME, organism-based, Macaca fascicularis; design: dose 0.3 mg/kg, route intravenous; conditions: in vivo; outline: as §2
[12] = Volume of distribution at steady state in cynomolgus monkey at 0.3 mg/kg, iv; type: ADME, organism-based, Macaca fascicularis; design: dose 0.3 mg/kg, route intravenous; conditions: in vivo, read-out: Vdss; outline: as §2
[13] = AUC in cynomolgus monkey at 3 mg/kg, po; type: ADME, organism-based, Macaca fascicularis; design: dose 3 mg/kg, route oral; conditions: plasma; outline: as §2
[14] = target: Trypsin (Homo sapiens, UniProt P07477+P07478+P35030); test: Inhibition of human trypsin after 30 mins; type: protein assay; outline: as §3
[15] = Total clearance in cynomolgus monkey at 0.3 mg/kg, iv; type: ADME, organism-based, Macaca fascicularis; design: dose 0.3 mg/kg, route intravenous; conditions: in vivo; outline: as §2
[16] = AUC in cynomolgus monkey at 0.3 mg/kg, iv; type: ADME, organism-based, Macaca fascicularis; design: dose 0.3 mg/kg, route intravenous; conditions: plasma; outline: as §2
[17] = Drug concentration in cynomolgus monkey at 0.3 mg/kg, iv after 5 mins; type: ADME, organism-based, Macaca fascicularis; design: dose 0.3 mg/kg, route intravenous; conditions: in vivo, read-out: Drug uptake; outline: as §2
[18] = target: Plasminogen (Homo sapiens, UniProt P00747); test: Inhibition of human plasmin after 30 mins; outline: as §3
Chain of Plasminogen (P00747 97-580 limits assumed): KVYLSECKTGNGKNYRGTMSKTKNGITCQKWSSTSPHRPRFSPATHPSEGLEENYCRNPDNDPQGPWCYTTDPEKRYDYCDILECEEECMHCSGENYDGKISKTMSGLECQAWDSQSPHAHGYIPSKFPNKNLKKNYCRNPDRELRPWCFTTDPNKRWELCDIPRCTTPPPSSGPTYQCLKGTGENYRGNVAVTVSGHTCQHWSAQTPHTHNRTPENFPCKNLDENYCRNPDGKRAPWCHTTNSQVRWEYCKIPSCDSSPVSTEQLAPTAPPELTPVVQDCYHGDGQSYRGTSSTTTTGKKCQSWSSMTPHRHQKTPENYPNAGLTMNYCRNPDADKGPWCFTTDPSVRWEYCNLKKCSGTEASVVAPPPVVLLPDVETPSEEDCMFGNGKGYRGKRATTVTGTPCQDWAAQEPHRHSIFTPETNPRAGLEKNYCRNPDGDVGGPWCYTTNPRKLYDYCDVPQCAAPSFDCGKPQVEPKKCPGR
Chain of Plasminogen (P00747 581-810 limits assumed): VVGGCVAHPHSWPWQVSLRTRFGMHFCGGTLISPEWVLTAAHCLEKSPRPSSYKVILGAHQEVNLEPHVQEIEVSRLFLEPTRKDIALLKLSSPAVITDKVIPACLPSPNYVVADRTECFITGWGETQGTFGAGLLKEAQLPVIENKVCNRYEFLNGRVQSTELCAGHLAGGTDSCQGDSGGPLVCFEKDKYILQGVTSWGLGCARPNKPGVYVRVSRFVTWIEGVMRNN

[19] = Cmax in cynomolgus monkey at 3 mg/kg, po; type: ADME, organism-based, Macaca fascicularis; design: dose 3 mg/kg, route oral; conditions: in vivo; outline: as §2
[20] = target: Tissue-type plasminogen activator (Homo sapiens, UniProt P00750); test: Inhibition of human tPA after 30 mins; outline: as §3
Chain of Tissue-type plasminogen activator (P00750 whole entry): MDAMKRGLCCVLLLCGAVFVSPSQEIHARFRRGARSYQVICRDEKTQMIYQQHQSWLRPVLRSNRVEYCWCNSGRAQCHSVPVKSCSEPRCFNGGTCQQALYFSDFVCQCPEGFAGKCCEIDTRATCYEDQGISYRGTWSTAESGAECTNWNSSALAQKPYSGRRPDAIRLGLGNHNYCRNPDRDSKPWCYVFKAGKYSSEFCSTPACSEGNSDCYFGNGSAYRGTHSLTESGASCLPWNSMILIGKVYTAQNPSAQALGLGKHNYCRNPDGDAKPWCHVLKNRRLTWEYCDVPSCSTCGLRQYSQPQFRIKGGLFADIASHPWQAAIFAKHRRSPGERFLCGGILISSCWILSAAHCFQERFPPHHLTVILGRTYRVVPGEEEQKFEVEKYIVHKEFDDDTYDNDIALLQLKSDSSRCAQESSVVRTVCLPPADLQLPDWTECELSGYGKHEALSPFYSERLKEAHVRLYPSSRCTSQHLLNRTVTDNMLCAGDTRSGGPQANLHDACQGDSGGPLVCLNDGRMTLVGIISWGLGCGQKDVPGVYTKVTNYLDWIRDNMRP

[21] = target: Prothrombin (Homo sapiens, UniProt P00734); test: Inhibition of human thrombin after 30 mins; outline: as §3
[22] = Tmax in cynomolgus monkey at 3 mg/kg, po; type: ADME, organism-based, Macaca fascicularis; design: dose 3 mg/kg, route oral; conditions: in vivo; outline: as §2

Chain of CYP3A4 (P08684 whole entry): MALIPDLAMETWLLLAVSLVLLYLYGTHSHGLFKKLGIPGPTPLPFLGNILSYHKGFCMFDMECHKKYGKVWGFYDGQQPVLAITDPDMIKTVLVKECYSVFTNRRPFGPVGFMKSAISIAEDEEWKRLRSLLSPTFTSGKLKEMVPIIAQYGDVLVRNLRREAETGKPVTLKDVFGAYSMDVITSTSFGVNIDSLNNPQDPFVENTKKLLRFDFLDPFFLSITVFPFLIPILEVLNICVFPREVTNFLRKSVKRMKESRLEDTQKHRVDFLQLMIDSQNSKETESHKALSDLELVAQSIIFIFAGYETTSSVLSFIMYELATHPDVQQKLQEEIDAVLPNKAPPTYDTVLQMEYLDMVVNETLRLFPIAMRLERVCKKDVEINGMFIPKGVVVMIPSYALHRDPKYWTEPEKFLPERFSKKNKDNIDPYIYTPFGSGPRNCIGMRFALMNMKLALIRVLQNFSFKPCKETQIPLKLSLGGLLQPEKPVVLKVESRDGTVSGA

| Structure (SMILES) | inhibition at 10 µM [2] [%] | IC50 [5] [nM] | 2PT [1] [µM] | Ratio [3] | 2PT [4] [µM] | other results |
| --- | --- | --- | --- | --- | --- | --- |
| O=C(CCS(=O)(=O)c1ccc2cc(Cl)ccc2c1)N1CCN(c2cccc3nccn23)CC1 | 45 | 21 | 1.7 | 2.5 | 1.4 |  |
| CC(=N)N1CC[C@H](Oc2ccc([C@H](Cc3ccc4ccc(C(=N)N)cc4c3)C(=O)O)cc2)C1 [DX-9065A] |  |  |  |  | 0.81 | Activity [6]: Active; Activity [7]: Active |
| O=C(CCS(=O)(=O)c1ccc2cc(Cl)ccc2c1)N1CCN(c2cccc3ncc(CO)n23)CC1 |  | 29 |  |  | 1.7 |  |
| O=C(CCS(=O)(=O)c1ccc2cc(Cl)ccc2c1)N1CCN(c2ccc3nccn3c2)CC1 |  | 87 |  |  | 2.9 |  |
| O=C(CCS(=O)(=O)c1ccc2cc(Cl)ccc2c1)N1CCN(c2cccc3nc(CO)cn23)CC1 | 15 | 9 | 1.4 | 1.3 | 1.4 | MRT [8]: 3.6 h; Ki [9]: 14000 nM; bioavailability [10]: 30.5%; MRT [11]: 1.97 h; Vd [12]: 0.81 L/kg; AUC [13]: 2260 ng·h/mL; Ki [14]: > 60000 nM; clearance [15]: 7.33 mL/min/kg; AUC [16]: 730 ng·h/mL; concentration at 5 min [17]: 540 ng/mL; Ki [18]: > 60000 nM; Cmax [19]: 500 ng/mL; Ki [20]: > 60000 nM; Ki [5]: 8 nM; Ki [21]: 960 nM; Tmax [22]: 1.33 h |
| CC(O)Cc1cn2c(N3CCN(C(=O)CCS(=O)(=O)c4ccc5cc(Cl)ccc5c4)CC3)cccc2n1 (stereo not given) | 33 | 18 | 1.5 | 3.2 | 1.1 |  |
| O=C(CCS(=O)(=O)c1ccc2cc(Cl)ccc2c1)N1CCN(c2cccc3ncc([N+](=O)[O-])n23)CC1 |  | 24 |  |  | 3.6 |  |
| CNC(=O)Cc1cn2c(N3CCN(C(=O)CCS(=O)(=O)c4ccc5cc(Cl)ccc5c4)CC3)cccc2n1 |  | 41 |  |  | 2 |  |

Second part, led by results:

| inhibition at 10 µM [2] [%] | IC50 [5] [nM] | Structure (SMILES) | 2PT [1] [µM] | Ratio [3] | 2PT [4] [µM] | other results |
| --- | --- | --- | --- | --- | --- | --- |
| 58 | 12 | Cc1cn2c(N3CCN(C(=O)CCS(=O)(=O)c4ccc5cc(Cl)ccc5c4)CC3)cccc2n1 | 1.3 | 2.9 | 0.96 |  |
|  | 840 | CN(C(=O)CCS(=O)(=O)c1ccc2cc(Cl)ccc2c1)C1CCN(c2cccc3nccn23)CC1 |  |  |  |  |
|  | 24 | CC(=O)Nc1cnc2cccc(N3CCN(C(=O)CCS(=O)(=O)c4ccc5cc(Cl)ccc5c4)CC3)n12 |  |  | 1.8 |  |
|  | 78 | O=C(CCS(=O)(=O)c1ccc2cc(Cl)ccc2c1)N1CCN(c2ccn3ccnc3c2)CC1 |  |  | 2.2 |  |
|  | 18 | CC(C)(O)c1cn2c(N3CCN(C(=O)CCS(=O)(=O)c4ccc5cc(Cl)ccc5c4)CC3)cccc2n1 |  |  | 2.1 |  |
|  | 45 | NC(=O)Cc1cn2c(N3CCN(C(=O)CCS(=O)(=O)c4ccc5cc(Cl)ccc5c4)CC3)cccc2n1 |  |  | 2.1 |  |
| 26 | 22 | CC(C)(O)Cc1cn2c(N3CCN(C(=O)CCS(=O)(=O)c4ccc5cc(Cl)ccc5c4)CC3)cccc2n1 | 1.7 | 2.4 | 0.86 |  |
| 52 | 35 | Nc1cnc2cccc(N3CCN(C(=O)CCS(=O)(=O)c4ccc5cc(Cl)ccc5c4)CC3)n12 | 1.5 | 2.4 | 0.73 |  |
| 23 | 20 | CC(O)c1cn2c(N3CCN(C(=O)CCS(=O)(=O)c4ccc5cc(Cl)ccc5c4)CC3)cccc2n1 (stereo not given) | 1.8 | 2.5 | 1.2 |  |
|  | 57 | CN(C)C(=O)Cc1cn2c(N3CCN(C(=O)CCS(=O)(=O)c4ccc5cc(Cl)ccc5c4)CC3)cccc2n1 |  |  | 2.5 |  |
|  | 93 | CCOC(=O)Cc1cn2c(N3CCN(C(=O)CCS(=O)(=O)c4ccc5cc(Cl)ccc5c4)CC3)cccc2n1 |  |  | 5.1 |  |
